Results from ChEMBL document CHEMBL1141579, “Synthesis, cytostatic, and antiviral activity of novel 6-[2-(dialkylamino)ethyl]-, 6-(2-alkoxyethyl)-, 6-[2-(alkylsulfanyl)ethyl]-, and 6-[2-(dialkylamino)vinyl]purine nucleosides” (Bioorg Med Chem, 2008).
Calls of active or inactive are those of the source. No cut-off for these calls is given here.

Assays:
CCRF-CEM [1] = assay: Cytostatic activity against human CCRF-CEM cells ATCC CCL 119 assessed as cell viability by XTT test; assay type: functional, cell-based
How it was run: (§1)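 Cell viability quantified by the XTT spectrophotometric assay. Inhibition expressed as IC50.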

Hepatitis C virus = assay: Antiviral activity against HCV 1b Con1 replicon in Huh7 cells; assay type: functional, organism-based, Hepatitis C virus subtype 1b; details: Huh-7
How it was run: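 Con-1/lucneo replicon cells seeded at 8 × 10^3 per well in medium without Geneticin. Compounds serially diluted in DMSO and added 1:200 (0.5% DMSO final). Incubated 3 days at 37 C. Cells lysed and luciferase activity read by luminometer. EC50 by non-linear regression, N = 2.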

HL-60 [2] = assay: Cytostatic activity against human HL60 cells ATCC CCL 240 assessed as cell viability by XTT test; assay type: functional, cell-based; how it was run: as §1
CCRF-CEM [3] = assay: Cytostatic activity against human CCRF-CEM cells ATCC CCL 119 assessed as growth reduction after 72 hrs; assay type: functional, cell-based
How it was run: (§2)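 Cells grown in RPMI 1640 with foetal calf serum in 24-well plates. Counted in a haematological analyzer 72 h after drug addition. Inhibition expressed as IC50.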

HL-60 [4] = assay: Cytostatic activity against human HL60 cells ATCC CCL 240 assessed as growth reduction after 72 hrs; assay type: functional, cell-based; details: for IC50: HL-60, 72 h; how it was run: as §2
L1210 = assay: Cytostatic activity against mouse L1210 cells ATCC CCL219 assessed as growth reduction after 72 hrs; assay type: functional, cell-based; details: for IC50: L1210, 72 h; how it was run: as §2
[5] = Cytotoxicity against human Huh7 cells harboring con1 replicon after 3 days by MTT assay; assay type: cell-based, Huh-7
How it was run: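 Con-1 replicon-bearing Huh-7 cells were seeded at 8 · 10^3 cells per well in medium without Geneticin. Compound was serially diluted in 100% DMSO and added 1:200, giving 0.5% DMSO final. Cells were incubated at 37 C for 3 days. Toxicity was read at the end, in duplicate (N = 2).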

[6] = Cytotoxicity against human MT4 cells after 5 days; assay type: cell-based
How it was run: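 MT-4 cells were seeded at 2 · 10^3 cells/well. Compounds were serially diluted in culture medium and cells were incubated for 5 days. Survival was measured by CellTiter Glo luminescence, in duplicate (N = 2).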

HL-60 [7] = assay: Cell cycle arrest in human HL60 cells assessed as accumulation in S phase at 4.5 uM relative to control; assay type: functional
How it was run: (§3)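 HL-60 cells treated at the stated concentration, then fixed in ethanol. Stained with propidium iodide in buffer containing RNase A and analysed by flow cytometry. Result given as the ratio of the treated to the control cell fraction in each phase (G1, S, G2/M).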

HL-60 [8] = assay: Cell cycle arrest in human HL60 cells assessed as accumulation in G1 phase at 4.5 uM relative to control; assay type: functional; how it was run: as §3
HL-60 [9] = assay: Cell cycle arrest in human HL60 cells assessed as accumulation in G2/M phase at 4.5 uM relative to control; assay type: functional; how it was run: as §3
HL-60 [10] = assay: Cell cycle arrest in human HL60 cells assessed as accumulation in G2/M phase at 18 uM relative to control; assay type: functional; how it was run: as §3
HL-60 [11] = assay: Cell cycle arrest in human HL60 cells assessed as accumulation in G1 phase at 18 uM relative to control; assay type: functional; how it was run: as §3
HL-60 [12] = assay: Cell cycle arrest in human HL60 cells assessed as accumulation in S phase at 18 uM relative to control; assay type: functional; how it was run: as §3

Row | Compound | IC50 (CCRF-CEM [1]) [µM] | EC50 (Hepatitis C virus) [µM] | IC50 (HL-60 [2]) [µM] | IC50 (CCRF-CEM [3]) [µM] | IC50 (HL-60 [4]) [µM] | IC50 (L1210) [µM] | CC50 at 72 h [5] [µM] | Activity (CCRF-CEM [3]) | Activity (HL-60 [4]) | Activity (L1210) | CC50 at 120 h [6] [µM] | Activity (HL-60 [7]) | Activity (HL-60 [8]) | Activity (HL-60 [9]) | Activity (HL-60 [10]) | Activity (HL-60 [11]) | Activity (HL-60 [12])
1 | CN(C)/C=C/c1ncnc2c1ncn2[C@@H]1O[C@H](CO)[C@@H](O)[C@H]1O | 0.8 | 4 | 0.62 | 1.25 | 3.3 | 2.2 | 5 | – | – | – | – | – | – | – | – | – | –
2 | OC[C@H]1O[C@@H](n2cnc3c(CCN4CCOCC4)ncnc32)[C@H](O)[C@@H]1O | – | 6 | – | – | – | – | 31 | inactive | inactive | inactive | – | – | – | – | – | – | –
3 | OC[C@H]1O[C@@H](n2cnc3c(/C=C/N4CCOCC4)ncnc32)[C@H](O)[C@@H]1O | 0.41 | 5 | 0.31 | 2.4 | 4.5 | 2.3 | 23 | – | – | – | – | – | – | – | – | – | –
4 | O=c1[nH]c(=O)n([C@H]2C[C@H](O)[C@@H](CO)O2)cc1F [FLOXURIDINE] | – | – | – | 0.017 | 0.012 | 0.012 | – | – | – | – | – | – | – | – | – | – | –
5 | COCCc1ncnc2c1ncn2[C@@H]1O[C@H](CO)[C@@H](O)[C@H]1O | – | 40 | – | – | – | – | > 100 | inactive | inactive | inactive | 13 | – | – | – | – | – | –
6 | OC[C@H]1O[C@@H](n2cnc3c(CCSc4nc5ccccc5s4)ncnc32)[C@H](O)[C@@H]1O | – | > 100 | – | – | – | – | > 100 | inactive | inactive | inactive | – | – | – | – | – | – | –
7 | C[C@@]1(O)[C@H](O)[C@@H](CO)O[C@H]1n1cnc2c(N)ncnc21 | – | 0.23 | – | – | – | – | > 100 | – | – | – | – | – | – | – | – | – | –
8 | CCCCN(/C=C/c1ncnc2c1ncn2[C@H]1C[C@H](O)[C@@H](CO)O1)CCCC | – | 85 | – | – | – | – | > 100 | inactive | inactive | inactive | – | – | – | – | – | – | –
9 | CCN(/C=C/c1ncnc2c1ncn2[C@@H]1O[C@H](CO)[C@@H](O)[C@H]1O)CC | 0.67 | 4 | 0.81 | 1 | 2.3 | 2.2 | 8 | – | – | – | – | – | – | – | – | – | –
10 | OC[C@H]1O[C@@H](n2cnc3c(CC4SCCS4)ncnc32)[C@H](O)[C@@H]1O | – | > 100 | – | – | – | – | > 100 | inactive | inactive | inactive | – | – | – | – | – | – | –
11 | COC(=O)CSCCc1ncnc2c1ncn2[C@@H]1O[C@H](CO)[C@@H](O)[C@H]1O | – | 54 | – | – | – | – | > 100 | inactive | inactive | inactive | > 100 | – | – | – | – | – | –
12 | CN(CCc1ncnc2c1ncn2[C@@H]1O[C@H](CO)[C@@H](O)[C@H]1O)Cc1ccccc1 | 5.83 | 11 | 17.7 | 5.7 | 11.2 | 7.9 | 132 | – | – | – | – | 0.95 | 1.08 | 0.94 | – | – | –
13 | OC[C@H]1O[C@@H](n2cnc3c(CCN4CCCCC4)ncnc32)[C@H](O)[C@@H]1O | – | 37 | – | – | – | – | > 250 | inactive | inactive | inactive | – | – | – | – | – | – | –
14 | CN(C)CCc1ncnc2c1ncn2[C@H]1C[C@H](O)[C@@H](CO)O1 | – | 116 | – | – | – | – | > 250 | inactive | inactive | inactive | – | – | – | – | – | – | –
15 | CN(/C=C/c1ncnc2c1ncn2[C@@H]1O[C@H](CO)[C@@H](O)[C@H]1O)Cc1ccccc1 | 0.78 | 0.34 | 0.57 | 2.3 | 3.6 | 2.1 | 1 | – | – | – | – | – | – | – | – | – | –
16 | CCN(CC)CCc1ncnc2c1ncn2[C@@H]1O[C@H](CO)[C@@H](O)[C@H]1O | 0.8 | 6.7 | 17.3 | 1.25 | 6.8 | 5.2 | 45 | – | – | – | – | 1.08 | 0.99 | 0.8 | 0.65 | 1.38 | 0.78
17 | OC[C@H]1O[C@@H](n2cnc3c(/C=C/N4CCCCC4)ncnc32)C[C@@H]1O | – | 53 | – | – | – | – | > 100 | inactive | inactive | inactive | – | – | – | – | – | – | –
18 | CCCCN(/C=C/c1ncnc2c1ncn2[C@@H]1O[C@H](CO)[C@@H](O)[C@H]1O)CCCC | 0.83 | 1 | 0.84 | 2.5 | 7.2 | 2 | 2 | – | – | – | – | – | – | – | – | – | –
19 | OC[C@H]1O[C@@H](n2cnc3c(/C=C/N4CCCCC4)ncnc32)[C@H](O)[C@@H]1O | 0.32 | 1 | 0.44 | 2.1 | 2.3 | 1.55 | 26 | – | – | – | 6 | – | – | – | – | – | –
20 | CSCCc1ncnc2c1ncn2[C@@H]1O[C@H](CO)[C@@H](O)[C@H]1O | – | > 100 | – | – | – | – | > 100 | inactive | inactive | inactive | – | – | – | – | – | – | –
21 | OC[C@H]1O[C@@H](n2cnc3c(CCSCc4ccccc4)ncnc32)[C@H](O)[C@@H]1O | – | > 100 | – | – | – | – | > 100 | inactive | inactive | inactive | – | – | – | – | – | – | –
22 | OC[C@H]1O[C@@H](n2cnc3c(CCN4CCOCC4)ncnc32)C[C@@H]1O | – | 25 | – | – | – | – | > 100 | inactive | inactive | inactive | 13 | – | – | – | – | – | –
23 | CN(C)CCc1ncnc2c1ncn2[C@@H]1O[C@H](CO)[C@@H](O)[C@H]1O | – | 7 | – | – | – | – | 20 | inactive | inactive | inactive | – | – | – | – | – | – | –
